Data: ChEMBL document CHEMBL4052757, “Bistacrines as potential antitrypanosomal agents” (Bioorg Med Chem, 2017)
Calls of active or inactive are those of the source. The rule behind the calls is not given here.

Assays:
[1] = molecular target: Trypanothione reductase (Trypanosoma cruzi) (UniProt P28593); experiment: Inhibition of Trypanosoma cruzi trypanothione reductase at 5 uM using 40 uM trypanothione disulfide as substrate by spectrophotometric method relative to control
Outline: (§1)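 TcTryR (about 2 nM) in 40 mM HEPES, 1 mM EDTA, pH 7.5, 100 µM NADPH; inhibitor at fixed 2 or 5 µM (screening range 1–5 µM) from DMSO stock; TS2 fixed at 40 or 100 µM; absorbance decrease monitored; percent inhibition versus DMSO control.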

[2] = molecular target: Rhodesain (Trypanosoma brucei rhodesiense, UniProt Q95PM0); experiment: Inhibition of Trypanosoma brucei rhodesiense rhodesain using Cbz-Phe-Arg-AMC as substrate measured for 10 mins by spectrofluorometric analysis
[3] = molecular target: Rhodesain (Trypanosoma brucei rhodesiense) (UniProt Q95PM0); experiment: Inhibition of Trypanosoma brucei rhodesiense rhodesain at 20 uM using Cbz-Phe-Arg-AMC as substrate measured for 5 mins by spectrofluorometric analysis relative to control
Outline: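 Rhodesain in 50 mM sodium acetate pH 5.5 with 5 mM DTT, 5 mM EDTA, 200 mM NaCl; inhibitor 20 µM, substrate Cbz-Phe-Arg-AMC; AMC fluorescence (ex 380/em 460 nm) followed 5 min; activity from slopes of fluorescence vs time versus DMSO control; run in duplicate.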

[4] = molecular target: Trypanothione reductase (Trypanosoma cruzi) (UniProt P28593); experiment: Inhibition of Trypanosoma cruzi trypanothione reductase at 50 uM using 100 uM trypanothione disulfide as substrate by spectrophotometric method relative to control
[5] = molecular target: Trypanothione reductase (Trypanosoma cruzi) (UniProt P28593); experiment: Inhibition of Trypanosoma cruzi trypanothione reductase at 2 uM using 40 uM trypanothione disulfide as substrate by spectrophotometric method relative to control; outline: as §1
[6] = test system: Trypanosoma brucei brucei; experiment: Antitrypanosomal activity against Trypanosoma brucei brucei TC221 after 72 hrs by alamar blue assay; assay type: functional; conditions: TC221, 72 h
Outline: (§2)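 T. b. brucei TC221 bloodstream-form proliferation measured by alamarBlue (resazurin reduced to resorufin by living cells); 48 h and 72 h read-outs. IC50 derived per Räz et al. method; each compound tested in duplicate, mean of two values.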

[7] = test system: Trypanosoma brucei brucei; experiment: Antitrypanosomal activity against Trypanosoma brucei brucei TC221 after 48 hrs by alamar blue assay; assay type: functional; conditions: TC221, 48 h; outline: as §2
[8] = molecular target: Trypanothione reductase (Trypanosoma cruzi) (UniProt P28593); experiment: Inhibition of Trypanosoma cruzi trypanothione reductase at 2 uM using 100 uM trypanothione disulfide as substrate by spectrophotometric method relative to control; outline: as §1
[9] = molecular target: Rhodesain (Trypanosoma brucei rhodesiense) (UniProt Q95PM0); experiment: Inhibition of Trypanosoma brucei rhodesiense rhodesain using Cbz-Phe-Arg-AMC as substrate by spectrofluorometric analysis
[10] = molecular target: Trypanothione reductase (Trypanosoma cruzi) (UniProt P28593); experiment: Inhibition of Trypanosoma cruzi trypanothione reductase at 5 uM using 100 uM trypanothione disulfide as substrate by spectrophotometric method relative to control; outline: as §1
[11] = test system: Leishmania infantum; experiment: Antileishmanial activity against Leishmania infantum; assay type: functional
[12] = test system: Trypanosoma brucei; experiment: Inhibition of Trypanosoma brucei trypanothione reductase at 5 uM using 100 uM trypanothione disulfide as substrate by spectrophotometric method relative to control
Outline: (§3)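 TbTryR (about 2 nM) in 40 mM HEPES, 1 mM EDTA, pH 7.5 with 100 µM NADPH; inhibitor 5 µM from DMSO stock, fixed TS2 at 100 or 40 µM; NADPH consumption followed as absorbance decrease; inhibition relative to DMSO control.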

[13] = test system: Trypanosoma brucei; experiment: Inhibition of Trypanosoma brucei trypanothione reductase at 5 uM using 40 uM trypanothione disulfide as substrate by spectrophotometric method relative to control; outline: as §3
[14] = molecular target: Rhodesain (Trypanosoma brucei rhodesiense) (UniProt Q95PM0); experiment: Inhibition of Trypanosoma brucei rhodesiense rhodesain assessed as second-order rate constant using Cbz-Phe-Arg-AMC as substrate measured for 10 mins by spectrofluorometric analysis
[15] = test system: J774.1; experiment: Cytotoxicity against mouse J774.1 cells after 24 hrs by alamar blue assay; assay type: cell-based; conditions: J774.1, 24 h
[16] = Selectivity index, ratio of IC50 for mouse J774.1 cells to IC50 for Trypanosoma brucei brucei TC221 measured after 48 hrs; assay type: toxicity; conditions: J774.1 cells (versus Trypanosoma brucei brucei TC221), read-out: Ratio IC50
Outline: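 Selectivity index computed as IC50 (J774.1 macrophages, alamarBlue) divided by IC50 (T. b. brucei TC221, alamarBlue); duplicate determinations, means used.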

[17] = Stability of the compound; assay type: physicochemical
[18] = Mixed-type inhibition of Trypanosoma brucei trypanothione reductase assessed as enzyme-substrate complex using varying levels of trypanothione disulfide as substrate by Lineweaver-burk plot analysis
Outline: (§4)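 TbTryR kinetics in HEPES/EDTA pH 7.5 with 100 µM NADPH; TS2 varied 20–200 µM at several inhibitor levels, DMSO control; Lineweaver-Burk plots; Ki and Ki' fitted.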

[19] = Mixed-type inhibition of Trypanosoma brucei trypanothione reductase assessed as enzyme-substrate-inhibitor complex using varying levels of trypanothione disulfide as substrate by Lineweaver-burk plot analysis; outline: as §4
[20] = Inhibition of trypanothione reductase

Chain of Trypanothione reductase (Trypanosoma cruzi) (P28593 whole entry, looked up): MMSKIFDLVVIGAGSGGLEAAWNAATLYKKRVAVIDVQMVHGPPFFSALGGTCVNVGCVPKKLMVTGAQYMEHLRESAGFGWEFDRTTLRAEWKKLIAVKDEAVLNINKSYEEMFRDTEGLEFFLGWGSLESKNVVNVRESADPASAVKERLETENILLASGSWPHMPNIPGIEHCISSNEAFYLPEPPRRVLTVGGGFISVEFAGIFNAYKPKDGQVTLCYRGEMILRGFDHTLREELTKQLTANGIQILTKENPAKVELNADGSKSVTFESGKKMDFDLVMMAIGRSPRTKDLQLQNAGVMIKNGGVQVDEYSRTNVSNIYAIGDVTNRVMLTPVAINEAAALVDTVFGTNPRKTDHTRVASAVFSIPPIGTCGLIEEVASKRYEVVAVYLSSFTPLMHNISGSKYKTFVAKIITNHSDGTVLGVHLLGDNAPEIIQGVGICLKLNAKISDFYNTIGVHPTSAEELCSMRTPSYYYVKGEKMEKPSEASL
Chain of Rhodesain (Trypanosoma brucei rhodesiense) (Q95PM0 1-450): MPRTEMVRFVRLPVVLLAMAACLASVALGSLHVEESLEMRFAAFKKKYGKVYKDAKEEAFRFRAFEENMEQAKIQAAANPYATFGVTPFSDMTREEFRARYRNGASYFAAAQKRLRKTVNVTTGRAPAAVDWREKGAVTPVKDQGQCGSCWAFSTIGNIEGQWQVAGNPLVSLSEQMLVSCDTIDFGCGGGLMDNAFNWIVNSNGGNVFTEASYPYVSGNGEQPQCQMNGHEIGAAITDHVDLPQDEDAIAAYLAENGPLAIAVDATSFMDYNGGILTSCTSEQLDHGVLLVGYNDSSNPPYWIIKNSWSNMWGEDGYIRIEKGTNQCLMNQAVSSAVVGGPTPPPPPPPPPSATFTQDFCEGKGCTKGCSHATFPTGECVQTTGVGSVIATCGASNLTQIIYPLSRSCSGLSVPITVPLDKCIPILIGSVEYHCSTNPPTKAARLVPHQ
Chain of Rhodesain (Q95PM0 whole entry): as the sequence (Q95PM0 1-450) above

SMILES	inhibition [1] [%]	IC50 [2] [nM]	inhibition [3] [%]	inhibition [4] [%]	inhibition [5] [%]	IC50 [6] [nM]	IC50 [7] [nM]	inhibition [8] [%]	inhibition [9]	inhibition [10] [%]	Activity [11]	inhibition [12] [%]	inhibition [13] [%]	K [14] [M⁻¹ s⁻¹]	IC50 [15] [nM]	selectivity ratio at 48 h [16]	Stability [17]	Ki [18] [nM]	Ki [19] [nM]	inhibition [20]
c1ccc2c(NCCCCCCCCNc3c4c(nc5ccccc35)CCCC4)c3c(nc2c1)CCCC3	73.3 to 78.3	16900	87	100	45 to 46.7	660	400	28.8 to 32.9	Dose-dependent effect	64.4 to 68.5	Active									
c1ccc2c(NCCCCCCCNc3c4c(nc5ccccc35)CCCC4)c3c(nc2c1)CCCC3	66.4		44		34.4 to 37.8	590	160	23.2 to 25.8		51 to 55	Active	53	66							
CN1CCN(C(=O)N[C@@H](Cc2ccccc2)C(=O)N[C@H](/C=C/S(=O)(=O)c2ccccc2)CCc2ccccc2)CC1														500000						
C1=Cc2c(nc3ccccc3c2NCCCCCCCNc2c3c(nc4ccccc24)CCC=C3)CC1						10	10				Active	53	47		1500	152	Stable	1200	12000	Active
